TPT1 inh: C. albicans TPT1 enzyme inhibition | recombinant caTPT1, FP RNA substrate dephosphorylation | inhibition, % at 5 µM | actives 0.81% (n = 300,000);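 active = inhibition above the mean of all tested compounds plus 3 SD, set per screening campaign, cut at about 24% in these data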
CSN deneddyl inh: inhibitors of human CSN-mediated cullin deneddylation. Q92905. Purified CSN, SCF-Nedd8-OG deneddylation, fluorescence polarization. inhibition, % at 12.5 µM. actives 0.38% (n = 360,000). AID 651999;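 active = pattern-corrected inhibition above about 35%, with an unprinted fluorescence ratio check between 0.5 and 1.5, limit read from the data, passing the limit was not always enough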
Target sequence (Q92905 whole entry, looked up, one chain of several): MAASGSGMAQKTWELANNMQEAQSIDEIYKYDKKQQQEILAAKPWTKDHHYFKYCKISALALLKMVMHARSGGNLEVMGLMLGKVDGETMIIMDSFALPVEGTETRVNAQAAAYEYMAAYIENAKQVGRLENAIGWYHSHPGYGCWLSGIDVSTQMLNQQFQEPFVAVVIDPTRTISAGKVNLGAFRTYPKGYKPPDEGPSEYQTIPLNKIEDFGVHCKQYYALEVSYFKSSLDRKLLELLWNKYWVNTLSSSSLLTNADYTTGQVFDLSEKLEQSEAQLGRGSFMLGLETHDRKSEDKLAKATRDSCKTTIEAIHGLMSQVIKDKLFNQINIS
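test system = HEK293T-derived human Csn5 enzyme | amount = 0.24 nM Csn5 enzyme, final concentration | medium = Tris/NaCl/DTT buffer, pH 7.5 | schedule = 90 min reaction at room temperature | signal = FP | evaluation = inhibition of Csn5 cleavage, % | compound dosing = single dose of 12.5 µM compound with 0.25% DMSO | probe or stimulus = 10 nM SCFSkp2-Nedd8OG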
NR1D1 modulator: Rev-erb alpha (human) modulation | AID 1259318 | P20393 | activity, % at 10 µM | Rev-erbα–FITC-DNA binding, fluorescence polarization, 90 min | actives 0.79% (n = 370,000);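 active = activity above about 14%, limit read from the data; passing the limit was not always enough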
HNF4A DNA FP: change in binding of human HNF4 alpha to DNA | AID 1224865 | activity change, % at 10 µM | actives 0.3% (n = 360,000) | HNF4a-FITC DNA binding, fluorescence polarization, 1 h; in the data active = activity change above about 30%, passing the limit was not always enough
Hits are given with their value; n = inactive; x = no result given. Rows were chosen to be rich in hits. Some 1.7% of all compounds tested hit in one or more screens of this group.

SMILES | TPT1 inh | CSN deneddyl inh | NR1D1 modulator | HNF4A DNA FP
O=C(O)CSc1nc2ccc(Br)cc2[nH]1 | x | 70 | n | n
NC1=NC[C@H](Cc2ccccc2)N1CCCCC1CCCCC1 | n | n | n | n
O=C(Nc1ccccc1-c1nc2ccccc2[nH]1)c1ccc(N2C(=O)CCC2=O)cc1 | n | 53.9 | n | 85.4
O=C(Nc1ccncc1NC(=O)c1cccc([N+](=O)[O-])c1)c1cccc([N+](=O)[O-])c1 | n | 41 | n | n
CN1C2=N[C@@H](c3ccc4ccccc4c3)CC(=O)N2/C(=C\c2ccccc2)[C@H]1c1ccccc1 | x | x | n | x
NC(=O)c1ccc(NCC2CCCO2)c([N+](=O)[O-])c1 (centres undefined) | n | n | n | n
CN1CCc2c(sc(/N=C/c3c[nH]c4ccccc34)c2C(N)=O)C1 | n | 115 | n | n
S=c1[nH]nc(-c2cc(-c3ccco3)[nH]n2)n1-c1ccccc1Cl | n | 36 | n | n
CC(/C=C/c1ccc(N(C)C)cc1)=N\N=C1\NC(=O)CC(C(=O)Nc2ccccc2)S1 (centres undefined) | n | n | n | 33.8
O=C1OC(c2ccc(F)cc2)=C/C1=C\c1ccc([N+](=O)[O-])o1 | 44 | x | x | x
NC(=O)c1ccc(NC(=O)COC(=O)/C=C/c2ccc(Br)o2)cc1 | x | 48 | n | n
O=C(NCc1ccccc1)N1CCN(Cc2nc3ccccc3c(=O)[nH]2)CC1 | x | x | n | x
Cc1ccc(S(=O)(=O)N2CCOCC2)cc1C(=O)OCC(=O)NC1CC1 | x | 60 | n | n
CC(C)(C)c1ccc(C(=O)NNc2cc(N3CCOCC3)nc(N3CCOCC3)n2)cc1 | n | n | n | n
C=CCNc1cccc2c1S(=O)(=O)N[C@@H](Cc1ccccc1)CO2 | x | x | n | x
COc1ccc(S(=O)(=O)NCc2cccnc2)cc1OC | n | n | n | 46
CCCCn1c(O)c(N=Nc2ccccc2O)c2ccccc21 | x | n | n | 84
S=C1Nc2ccccc2CS1 | x | n | n | n
CCOC(=O)c1c(/N=C/c2ccc(OC)cc2O)sc2c1CCN(C)C2 | n | n | n | n
CCOC(=O)C1=C(c2ccccc2)N=c2s/c(=C\c3ccco3)c(=O)n2C1c1cccs1 (centres undefined) | n | 38 | n | n
COc1cc(C(C)=O)ccc1Oc1ncnc2c1cnn2-c1cccc(Cl)c1 | n | n | n | n
C=CCNC(=O)CN(C(=O)Cc1cccc(OC(F)(F)F)c1)c1cccc(Br)c1 | x | x | n | x
N#Cc1ccsc1NC(=O)c1cnccn1 | n | n | n | n
Cc1ccc(C)c(N/C=C(\C#N)c2nc3ccccc3o2)c1 | n | n | n | n
COCCN1C(=O)CCC1(C)C(=O)NC1CCCCC1 (centres undefined) | x | 121 | n | n
SMILES | TPT1 inh | CSN deneddyl inh | NR1D1 modulator | HNF4A DNA FP
Cc1cc(C)c2nc(NNC(=O)c3ccc(S(=O)(=O)N4CCc5ccccc5C4)cc3)sc2c1 | n | n | n | n
CC(=O)c1c(O)c(C)c(O)c2c1OC1=Cc3c(c(C)nn3C)C(=O)C12C (centres undefined) | x | n | n | n
CC(=O)C1=C(O)C2(C)c3c(O)c(C)c(O)c(C(C)=O)c3OC2CC1=O (centres undefined) | x | n | n | 51
O=c1/c(=C/c2ccc(O)cc2)sc2nc3cc(Br)cnc3n12 | n | x | x | x
Cc1nn(-c2ccccc2)c2sc(C(=O)NCC3CCCO3)cc12 (centres undefined) | x | x | n | x
C[C@@H]1CCCCO[C@@H](CN(C)Cc2ccc(C(=O)O)cc2)[C@@H](C)CN([C@H](C)CO)C(=O)c2cc(NS(C)(=O)=O)ccc2O1 | x | x | n | x
CN1CCc2c(sc3c2C(=O)NC(c2ccco2)N3)C1 (centres undefined) | n | n | n | n
CCCOc1ccc(C2/C(=C(/O)c3ccc(F)cc3)C(=O)C(=O)N2CCCN(C)C)cc1 (centres undefined) | n | 39 | n | n
Cn1cc(/C=N/NC(=O)c2cc3cc(Br)ccc3o2)c2ccccc21 | n | n | n | n
